Assay results from PubChem BioAssay AID1267 (The Scripps Research Institute Molecular Screening Center, 2008).
Screen size: about 1,200 compounds; about 770 (64%) were called active. So high a share suggests a set chosen from earlier hits. Only a sample is shown. Values without a mark were called inactive.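 How the source made its calls: active means percent activation of the STAT3 luciferase reporter above a set limit taken from the earlier primary screen (cut at about 130% in these data); inactive means the rest.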

Assay: STAT3 reporter potentiators, retest of hits, confirmation, U3A cells, luciferase, luminescence (AID 1267);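 further: 0% = background signal of medium plus substrate and 100% = median of IL-6 with DMSO wells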
Details: IL-6 potentiation, at 5.7 µM, stronger effect = higher value, 100 means same as IL-6 alone, U3A cells lack STAT1
Procedure, shortened: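 System: STAT1-null U3A cells carrying STAT3-luciferase reporter; Read-out: % potentiation versus median IL-6 plus DMSO wells, background-subtracted; Times: 1 h pretreatment, 6 h IL-6, 37 °C; Also added: IL-6 stimulus at 33 ng/mL final; Measured by: luminescence.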

Compound | potentiation (% of control)
COc1ccc(-c2c3c(=O)n(C)c(=O)n(C)c3cn2-c2cccc(OC)c2)cc1 | 158% (active)
CCNCc1cc2cc(C)ccc2[nH]c1=O | 120%
COc1ccccc1N1CCN(C(=O)c2cc3c(-c4ccc(Cl)cc4)nn(C)c3s2)CC1 | 125%
CSc1nc(N(C)NC(=O)c2cccc(C)c2)c2ccccc2n1 | 112%
Cc1ccc(C2=NN(C)c3nc4ccccc4n3C2)cc1 | 151% (active)
C/C(=N\NC(=O)CNc1cccc2ccccc12)c1ccc(Br)s1 | 98.2%
COC(=O)c1[nH]c2ccccc2c1NS(=O)(=O)c1ccc(OC)cc1OC | 116%
COC(=O)c1[nH]c2cccc(C)c2c1NC(=O)CN1CCCc2ccccc21 | 128%
Cc1ccc(Nc2nc(-c3sc(NC(=O)c4ccccc4)nc3C)cs2)cc1 | 122%
Oc1cccc2ccc(/C=C/c3ccc(Br)s3)nc12 | 169% (active)
Cc1nc2ccccc2cc1O | 146% (active)
c1ccc(-c2cn3c(n2)CCc2ccc4cccnc4c2-3)cc1 | 139% (active)
Cc1ccc(/C=N/NC(=O)COc2ccccc2-c2ccccc2)cc1 | 135% (active)
COc1cc(NS(=O)(=O)c2ccc(N/C=C(\C=O)c3nc4cc(Cl)ccc4o3)cc2)nc(OC)n1 | 144% (active)
Cc1csc2ncc(C(=O)N(Cc3ccccc3)c3ccccn3)c(=O)n12 | 111%
COC(=O)c1[nH]c2ccccc2c1NC(=O)CN1CCCc2ccccc21 | 153% (active)
COCCCNc1nc2c(-c3cccc(C(F)(F)F)c3)nnn2c2ccccc12 | 134% (active)
CCn1c(SCC(=O)N/N=C/C=C/c2ccccc2[N+](=O)[O-])nnc1-c1ccccc1 | 137% (active)
CCCS(=O)(=O)Nc1c(C(=O)O)[nH]c2ccccc12 | 170% (active)
Fc1ccc2nc(-c3ccccc3)nc(SCc3nnc(-c4ccccc4)o3)c2c1 | 132%
N#Cc1c(C(F)(F)F)cc(-c2ccc(Cl)cc2)nc1SCC(=O)O | 159% (active)
CN1CCN(c2ccc([N+](=O)[O-])c(Sc3nc4ccccc4[nH]3)c2)CC1 | 107%
CN1C(=O)/C(=C\c2cc(Br)cs2)c2ccccc21 | 190% (active)
C/C(=N\c1nc2ccccc2n1C)c1cc(Cl)ccc1O | 118%
O=C(C1CCN(S(=O)(=O)Cc2ccccc2)CC1)N1CCCc2ccccc21 | 118%

Compound | potentiation (% of control)
O=C(O)CSCc1nc2ccccc2s1 | 154% (active)
CCSc1nnc(-c2cc3c(s2)-c2ccccc2CC3)o1 | 162% (active)
NC(=O)CSc1c[nH]c2ccccc12 | 165% (active)
C=CCn1c(-c2ccccc2OCC)n[nH]c1=S | 178% (active)
O=C1CCCN1CCCNc1ncnc2c1[nH]c1ccccc12 | 144% (active)
COc1ccc(/C=N/Nc2ncnc3sc4c(c23)CCCC4)cc1O | 114%
O=[N+]([O-])c1ccc(N2CCN(S(=O)(=O)c3ccc4ccccc4c3)CC2)cc1NCc1ccco1 | 123%
COc1cc(OC)cc(C(=O)N[C@H](C(=O)Nc2nc3ccccc3[nH]2)C(C)C)c1 | 108%
N#Cc1ccccc1NC(=O)COc1c(Br)cc(Br)c2cccnc12 | 162% (active)
Cc1nc(N=C(N)N)nc2c(C)cccc12 | 172% (active)
CC(=O)Nc1ccc(NC(=O)COc2ccccc2C(=O)Nc2cccc(Cl)c2Cl)cc1 | 143% (active)
Cc1ccc(S(=O)(=O)Nc2nc3ccccc3nc2N2CCc3ccccc3C2)cc1 | 124%
O=c1[nH]c(CSc2ncc(-c3ccc(F)cc3)n2Cc2ccco2)nc2ccccc12 | 122%
O=C(O)CS/C(=C\c1ccc(F)cc1)c1nc2ccccc2s1 | 132%
Cn1cccc1C(=O)Nc1nccs1 | 132%
Cc1cccc(C(=O)N2CCc3c([nH]c4ccccc34)C2CC(C)C)n1 (stereo not given) | 159% (active)
Cc1ccc(OCc2nnc(SC3CCc4ccccc4C3=O)n2C)cc1 (stereo not given) | 151% (active)
CCOc1ccc(C2c3[nH]c4ccccc4c3CCN2Cc2cn(CC)nc2C)cc1 (stereo not given) | 143% (active)
COc1ccc(NC(=O)ON=C2c3ccccc3-c3ccccc32)cc1 | 121%
OC(COc1ccc2ccccc2c1)CN1CCOCC1 (stereo not given) | 157% (active)
CCOC(=O)c1c(-c2cccc(C)c2)csc1NC(=O)c1c(-c2ccccc2)noc1C | 122%
CSc1nc2sc3c(c2c(=O)[nH]1)CCc1ccccc1-3 | 142% (active)
CCOC(=O)C1CCN(c2ncnc3c2oc2ccc(Br)cc23)CC1 | 138% (active)
Cc1ccc(-c2cc(C(=O)Nc3nn[nH]n3)c3ccccc3n2)c(C)c1 | 121%
Cc1cccc(C(=O)Nc2nnc(Cc3c[nH]c4ccccc34)s2)c1 | 150% (active)

Compound | potentiation (% of control)
CCCCC(=O)Nc1nc(C)c(-c2csc(Nc3ccc(Cl)cc3)n2)s1 | 133%
COc1ccc(C2c3[nH]c4ccccc4c3CCN2CCCn2cccn2)cc1C (stereo not given) | 142% (active)
O=C(Nc1cc(C(F)(F)F)ccc1Cl)c1cc(C2CC2)on1 | 145% (active)
COc1ccc(C)cc1NC(=O)c1[nH]c(C)c(C(C)=O)c1C | 144% (active)
CSCCC(NC(=O)c1ccco1)C(=O)OCC(=O)Nc1ncc(Cl)c(C)c1Cl (stereo not given) | 124%
COc1ccc([N+](=O)[O-])cc1C1NN=C(c2cccc3ccccc23)S1 (stereo not given) | 138% (active)
Cc1cccc(N(CC(=O)N=Nc2c(O)[nH]c3ccccc23)S(C)(=O)=O)c1C | 129%
CCOC(=O)N1CCN(CC(=O)Nc2cc(C)nn2-c2nc3ccccc3s2)CC1 | 140% (active)
Cc1ccc(NC(=O)c2cc([N+](=O)[O-])ccc2Cl)c(O)c1 | 158% (active)
COc1ccccc1-c1nnc(SCC(=O)N2CC(C)CC(C)C2)o1 (stereo not given) | 117%
COc1nc(N=C(N)N)nc2c(C)cccc12 | 144% (active)
Oc1c(C=Nc2cccc3nsnc23)ccc2ccccc12 | 129%
COc1ccccc1-c1nnc(NC(=O)c2ccc3ncsc3c2)o1 | 147% (active)
COc1ccccc1C1C2=C(COC2=O)Nc2cc3c(cc21)OCO3 (stereo not given) | 124%
Cn1nc(-c2ccc(Cl)cc2)c2cc(C(=O)NCc3ccco3)sc21 | 153% (active)
O=C(NCc1ccco1)c1cccn2c(=O)c3c4c(sc3nc12)CCCC4 | 128%
Oc1cccc(C2c3[nH]c4ccccc4c3CCN2Cc2cnn(-c3ccccc3)c2)c1 (stereo not given) | 137% (active)
CC(C)CNC(=O)COC(=O)/C=C/c1ccccc1[N+](=O)[O-] | 126%
COc1ccc(Cl)cc1NC(=O)c1oc(C)nc1C | 147% (active)
COc1cccc(/C=C(/CC(=O)Nc2ccc(N3CCOCC3)cc2)c2nc3ccccc3s2)c1 | 146% (active)
C=CCCC(=O)Nc1nc(C)c(-c2csc(Nc3ccc(Cl)cc3)n2)s1 | 135% (active)
O=C(Cc1c[nH]c2ccccc12)OCCOC(=O)Cc1c[nH]c2ccccc12 | 121%
CCOC(=O)CN(C)Cc1c[nH]c2ccccc12 | 157% (active)
COc1cccc(NC(=S)C(C#N)=C2N(C)c3ccccc3N2C)c1 | 122%
Cc1ccc(N=Nc2c(C)[nH]n(-c3ccccc3)c2=O)cc1 | 147% (active)
